Source: ChEMBL document CHEMBL1152355, “Application of a 3,3-diphenylpentane skeleton as a multi-template for creation of HMG-CoA reductase inhibitors” (Bioorg Med Chem Lett, 2009)
pIC50: −log10 of the molar value.

Experiments:
[1] = target: T1, 3-hydroxy-3-methylglutaryl-coenzyme A reductase (Rattus norvegicus, UniProt P51639); assay: Inhibition of rat HMG-CoA reductase using 0.37 MBq DL-[3-14C]HMG-CoA
T1 sequence (P51639 whole entry): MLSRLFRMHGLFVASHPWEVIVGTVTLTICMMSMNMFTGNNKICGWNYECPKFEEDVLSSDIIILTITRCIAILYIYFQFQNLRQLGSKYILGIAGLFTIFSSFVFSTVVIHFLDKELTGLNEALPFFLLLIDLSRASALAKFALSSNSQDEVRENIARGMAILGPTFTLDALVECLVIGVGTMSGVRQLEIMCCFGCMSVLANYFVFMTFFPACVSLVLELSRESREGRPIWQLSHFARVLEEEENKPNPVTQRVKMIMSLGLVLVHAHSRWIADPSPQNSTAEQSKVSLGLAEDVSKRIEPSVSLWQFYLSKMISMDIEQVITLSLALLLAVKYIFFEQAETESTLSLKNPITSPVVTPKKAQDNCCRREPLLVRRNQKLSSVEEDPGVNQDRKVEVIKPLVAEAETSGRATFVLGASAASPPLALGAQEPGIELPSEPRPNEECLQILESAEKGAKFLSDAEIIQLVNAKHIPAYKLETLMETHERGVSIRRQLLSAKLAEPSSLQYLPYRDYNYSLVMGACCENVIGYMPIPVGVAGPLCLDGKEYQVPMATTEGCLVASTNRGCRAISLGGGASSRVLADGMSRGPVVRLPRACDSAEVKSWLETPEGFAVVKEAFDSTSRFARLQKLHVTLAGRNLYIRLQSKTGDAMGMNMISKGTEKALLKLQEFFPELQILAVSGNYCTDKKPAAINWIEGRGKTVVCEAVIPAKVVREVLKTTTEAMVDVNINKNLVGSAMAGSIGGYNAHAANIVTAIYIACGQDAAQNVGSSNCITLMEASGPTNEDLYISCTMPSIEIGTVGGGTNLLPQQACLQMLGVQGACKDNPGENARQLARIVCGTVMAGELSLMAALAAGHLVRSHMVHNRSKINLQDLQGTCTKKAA
Summary of the method: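 Method B used the lower substrate level, 0.37 MBq DL-[3-14C]HMG-CoA, with rat microsomal fraction (10 mg protein) at 37 °C for 30 min. Stopped with 2 M HCl, with conversion to mevalonolactone. Separation was on silica TLC with acetone/benzene 1:1, and radioactivity per spot was quantified by bioimaging. The IC50 was taken from this readout.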

[2] = target: T1, 3-hydroxy-3-methylglutaryl-coenzyme A reductase; assay: Inhibition of rat HMG-CoA reductase using 3.7 MBq DL-[3-14C]HMG-CoA
Summary of the method: (§1)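 Rat HMG-CoA reductase (method A): 3.7 MBq DL-[3-14C]HMG-CoA with 10 mg microsomal protein, 37 °C for 30 min. The reaction was stopped with 2 M HCl and metabolites were converted to mevalonolactone. Products were separated by silica TLC in acetone/benzene (1:1 v/v), and spot radioactivity was read by bioimaging analyzer.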

[3] = target: T1, 3-hydroxy-3-methylglutaryl-coenzyme A reductase; assay: Inhibition of rat HMG-CoA reductase at 100 mM using 3.7 MBq DL-[3-14C]HMG-CoA; summary of the method: as §1

pIC50 [1]	SMILES	also measured
5.74	CCC(CC)(c1ccccc1)c1ccc(/C=C/[C@@H](O)C[C@@H](O)CC(=O)O)c(C(C)C)c1	–
6.82	CCC(CC)(c1ccccc1)c1ccc(/C=C/[C@@H](O)C[C@@H](O)CC(=O)O)c(-c2ccc(F)cc2)c1	–

Second part, the molecule before the results:

SMILES	pIC50 [1]	also measured
CCC(CC)(c1cccc(F)c1)c1ccc(/C=C/[C@@H](O)C[C@@H](O)CC(=O)O)c(C(C)C)c1	–	pIC50 [2]: 4.04
CCC(CC)(c1ccc(F)cc1)c1ccc(/C=C/[C@@H](O)C[C@@H](O)CC(=O)[O-])cc1.[Na+]	–	IC50 [3]: Not Active
CC[C@H](C)C(=O)O[C@H]1CCC=C2C=C[C@H](C)[C@H](CC[C@@H]3C[C@@H](O)CC(=O)O3)[C@H]21 [MEVASTATIN]	7.40	–
